Assay results reported in ChEMBL document CHEMBL5653622 (Oncotarget, 2016).
Calls of active or inactive are those of the source. No cut-off for these calls is given here.

Tests used:
Mus musculus [1] = assay: In vivo inhibition of CHK1 in CRTac:Ncr-Fox1 mouse xenografted with human HT-29 cells assessed as reduction of phosphorylation of CHK1 on S296 at 50 mg/kg, po administered for 24 hrs by Western blotting analysis; type: functional, organism-based
Summary of the method: (§1)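 HT29 s.c. xenografts in female athymic nude mice. Single gemcitabine dose 100mg/kg i.v. on day 0, then one inhibitor dose 50 or 100mg/kg p.o. (DPTW vehicle) 24h later. Tumors taken 24h after the last dose, western blotted, and signals quantified by normalizing to GAPDH.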

[2] = Toxicity in Emu-Myc driven transgenic mouse transplant model of B-cell lymphoma assessed as reduction in weight of lung at 150 mg/kg, po administered for 9 days; type: organism-based; conditions: in vivo, 216 h, time 9 day
[3] = target: Maternal embryonic leucine zipper kinase (Homo sapiens) (UniProt Q14680); assay: Inhibition of human MELK assessed as remaining activity at 10 uM in presence of ATP by radiometric kinase assay relative to control
[4] = target: Tyrosine-protein kinase ABL1 (Homo sapiens) (UniProt P00519); assay: Inhibition of human ABL assessed as remaining activity at 10 uM in presence of ATP by radiometric kinase assay relative to control
[5] = Tmax in BALB/C mouse spleen at 10 mg/kg, iv by LC/MS-MS analysis; type: ADME, organism-based
[6] = Cmax in BALB/C mouse spleen at 10 mg/kg, iv by LC/MS-MS analysis; type: ADME, organism-based
Summary of the method: (§2)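 Female BALB/c mice received a single 10mg/kg bolus i.v. or p.o. Plasma (and spleen homogenate) extracted with methanol containing internal standards. Concentrations were measured by LC/MS-MS and PK parameters calculated with modelling software.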

[7] = target: Tyrosine-protein kinase JAK2 (Homo sapiens) (UniProt O60674); assay: Inhibition of human JAK2 assessed as remaining activity at 10 uM in presence of ATP by radiometric kinase assay relative to control
[8] = target: Serine/threonine-protein kinase BRSK1 (Homo sapiens) (UniProt Q8TDC3); assay: Inhibition of human BRSK1 at 10 uM in presence of ATP by radiometric kinase assay relative to control
[9] = AUC (0 to infinity) in BALB/C mouse spleen at 10 mg/kg, iv by LC/MS-MS analysis; type: ADME, organism-based
[10] = target: Ephrin type-B receptor 2 (Homo sapiens) (UniProt P29323); assay: Inhibition of human EPH-B2 assessed as remaining activity at 10 uM in presence of ATP by radiometric kinase assay relative to control
Mus musculus [11] = assay: In vivo inhibition of CHK1 in CRTac:Ncr-Fox1 mouse xenografted with human HT-29 cells assessed as reduction of phosphorylation of CHK1 on S296 at 100 mg/kg, po administered for 24 hrs by Western blotting analysis; type: functional, organism-based; summary of the method: as §1
[12] = target: Protein kinase C zeta type (Homo sapiens) (UniProt Q05513); assay: Inhibition of human PKCz assessed as remaining activity at 10 uM in presence of ATP by radiometric kinase assay relative to control
[13] = target: Dual specificity protein kinase CLK2 (Homo sapiens, UniProt P49760); assay: Inhibition of human CLK2 by FRET based Z-LYTE kinase assay
[14] = Toxicity in Emu-Myc driven transgenic mouse transplant model of B-cell lymphoma assessed as change in water consumption at 150 mg/kg, po administered for 9 days; type: organism-based; conditions: in vivo, 216 h, time 9 day
[15] = Toxicity in Emu-Myc driven transgenic mouse transplant model of B-cell lymphoma assessed as change in body weight at 150 mg/kg, po administered for 9 days; type: organism-based; conditions: in vivo, 216 h, time 9 day
[16] = Toxicity in Emu-Myc driven transgenic mouse transplant model of B-cell lymphoma assessed as reduction in weight of bone marrow at 150 mg/kg, po administered for 9 days; type: organism-based; conditions: in vivo, 216 h, time 9 day
[17] = target: Ribosomal protein S6 kinase alpha-5 (Homo sapiens) (UniProt O75582); assay: Inhibition of human MSK1 assessed as remaining activity at 10 uM in presence of ATP by radiometric kinase assay relative to control
HT-29 = assay: Induction of cell cycle arrest in human HT-29 cells assessed as accumulation of cells at G0/G1 phase at 0.5 uM incubated for 24 hrs by BrdU and PI staining based flow cytometry analysis; type: functional
Summary of the method: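 HT29 cells exposed for 24h, stained with bromodeoxyuridine and propidium iodide, and cell-cycle distribution measured by flow cytometry.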

[18] = target: Phosphorylase b kinase gamma catalytic chain, skeletal muscle/heart isoform (Homo sapiens, UniProt Q16816); assay: Inhibition of PHKG1 (unknown origin) by FRET based Z-LYTE kinase assay
[19] = Tmax in BALB/C mouse plasma at 10 mg/kg, iv by LC/MS-MS analysis; type: ADME, organism-based
[20] = target: Protein kinase C alpha type (Homo sapiens) (UniProt P17252); assay: Inhibition of human PKCa assessed as remaining activity at 10 uM in presence of ATP by radiometric kinase assay relative to control
[21] = target: MAP kinase-interacting serine/threonine-protein kinase 1 (Homo sapiens) (UniProt Q9BUB5); assay: Inhibition of human MNK1 assessed as remaining activity at 10 uM in presence of ATP by radiometric kinase assay relative to control
[22] = Cmax in BALB/C mouse plasma at 10 mg/kg, iv by LC/MS-MS analysis; type: ADME, organism-based; summary of the method: as §2
[23] = target: Serine/threonine-protein kinase MARK2 (Homo sapiens) (UniProt Q7KZI7); assay: Inhibition of human MARK2 assessed as remaining activity at 10 uM in presence of ATP by radiometric kinase assay relative to control
[24] = target: MAP/microtubule affinity-regulating kinase 3 (Homo sapiens, UniProt P27448); assay: Inhibition of human MARK3 by FRET based Z-LYTE kinase assay
[25] = Half life in BALB/C mouse spleen at 10 mg/kg, po by LC/MS-MS analysis; type: ADME, organism-based
Summary of the method: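 Female BALB/c mice received a single bolus of 10mg/kg, either i.v. or p.o. The oral vehicle was DPTW (10% DMSO, 20% PEG400, 5% Tween 80, 65% water). Plasma and spleen homogenates were extracted with methanol containing internal standards. Drug levels were measured by LC/MS-MS, and pharmacokinetic parameters were calculated from the concentration-time profiles.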

[26] = target: Serine/threonine-protein kinase MARK1 (Homo sapiens) (UniProt Q9P0L2); assay: Inhibition of human MARK1 assessed as remaining activity at 10 uM in presence of ATP by radiometric kinase assay relative to control
[27] = target: Testis-specific serine/threonine-protein kinase 1 (Homo sapiens) (UniProt Q9BXA7); assay: Inhibition of human TSSK1 assessed as remaining activity at 10 uM in presence of ATP by radiometric kinase assay relative to control
[28] = target: Ribosomal protein S6 kinase alpha-3 (Homo sapiens, UniProt P51812); assay: Inhibition of human RSK2 at 10 uM in presence of ATP by radiometric kinase assay relative to control
[29] = target: Dual specificity tyrosine-phosphorylation-regulated kinase 3 (Homo sapiens) (UniProt O43781); assay: Inhibition of human DYRK3 assessed as remaining activity at 10 uM in presence of ATP by radiometric kinase assay relative to control
Sequence of Dual specificity tyrosine-phosphorylation-regulated kinase 3 (Homo sapiens) (O43781 whole entry): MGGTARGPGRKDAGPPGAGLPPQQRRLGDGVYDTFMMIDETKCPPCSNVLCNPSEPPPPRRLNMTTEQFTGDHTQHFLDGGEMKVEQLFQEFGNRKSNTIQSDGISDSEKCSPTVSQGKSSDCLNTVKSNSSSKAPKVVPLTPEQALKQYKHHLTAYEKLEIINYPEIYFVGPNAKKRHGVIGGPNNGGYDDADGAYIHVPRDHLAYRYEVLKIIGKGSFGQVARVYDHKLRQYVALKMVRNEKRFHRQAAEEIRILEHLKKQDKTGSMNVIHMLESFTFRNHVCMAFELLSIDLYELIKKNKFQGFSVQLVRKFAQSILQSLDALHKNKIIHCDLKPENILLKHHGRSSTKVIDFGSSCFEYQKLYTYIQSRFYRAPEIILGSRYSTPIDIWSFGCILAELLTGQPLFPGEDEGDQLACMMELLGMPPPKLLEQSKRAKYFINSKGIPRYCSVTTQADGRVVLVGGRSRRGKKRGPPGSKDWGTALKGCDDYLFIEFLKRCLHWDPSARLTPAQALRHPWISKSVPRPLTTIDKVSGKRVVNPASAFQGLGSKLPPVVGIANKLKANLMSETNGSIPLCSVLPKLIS

Sequence of Phosphorylase b kinase gamma catalytic chain, skeletal muscle/heart isoform (Q16816 whole entry, canonical isoform): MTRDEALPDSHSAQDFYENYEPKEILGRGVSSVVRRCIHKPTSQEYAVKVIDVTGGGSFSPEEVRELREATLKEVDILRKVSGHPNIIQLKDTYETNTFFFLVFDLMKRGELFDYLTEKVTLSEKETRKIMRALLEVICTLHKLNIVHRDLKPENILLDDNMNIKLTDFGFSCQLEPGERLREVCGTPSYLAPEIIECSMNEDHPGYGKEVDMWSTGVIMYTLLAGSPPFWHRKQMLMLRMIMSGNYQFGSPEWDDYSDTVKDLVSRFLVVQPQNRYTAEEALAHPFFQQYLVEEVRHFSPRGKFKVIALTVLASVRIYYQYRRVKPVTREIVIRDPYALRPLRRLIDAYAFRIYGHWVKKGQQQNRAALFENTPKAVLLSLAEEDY
Sequence of Maternal embryonic leucine zipper kinase (Homo sapiens) (Q14680 whole entry, looked up): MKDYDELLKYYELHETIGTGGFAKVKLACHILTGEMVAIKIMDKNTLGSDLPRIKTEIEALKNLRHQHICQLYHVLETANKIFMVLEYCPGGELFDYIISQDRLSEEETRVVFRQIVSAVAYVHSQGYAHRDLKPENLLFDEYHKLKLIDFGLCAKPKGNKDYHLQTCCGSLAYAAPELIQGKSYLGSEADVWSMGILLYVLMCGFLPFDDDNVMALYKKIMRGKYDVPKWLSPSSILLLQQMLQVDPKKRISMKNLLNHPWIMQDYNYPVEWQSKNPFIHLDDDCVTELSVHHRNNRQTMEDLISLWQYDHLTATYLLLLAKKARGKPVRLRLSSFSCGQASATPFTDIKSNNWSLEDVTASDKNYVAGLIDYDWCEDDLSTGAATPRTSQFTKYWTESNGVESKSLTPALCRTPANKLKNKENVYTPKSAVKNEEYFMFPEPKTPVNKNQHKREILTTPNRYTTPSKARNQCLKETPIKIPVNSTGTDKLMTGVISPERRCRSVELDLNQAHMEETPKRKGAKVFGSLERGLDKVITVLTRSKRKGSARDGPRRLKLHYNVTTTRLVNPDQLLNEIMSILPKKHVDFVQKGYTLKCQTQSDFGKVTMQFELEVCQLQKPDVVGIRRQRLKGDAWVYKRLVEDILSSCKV
Sequence of Serine/threonine-protein kinase MARK2 (Homo sapiens) (Q7KZI7 whole entry): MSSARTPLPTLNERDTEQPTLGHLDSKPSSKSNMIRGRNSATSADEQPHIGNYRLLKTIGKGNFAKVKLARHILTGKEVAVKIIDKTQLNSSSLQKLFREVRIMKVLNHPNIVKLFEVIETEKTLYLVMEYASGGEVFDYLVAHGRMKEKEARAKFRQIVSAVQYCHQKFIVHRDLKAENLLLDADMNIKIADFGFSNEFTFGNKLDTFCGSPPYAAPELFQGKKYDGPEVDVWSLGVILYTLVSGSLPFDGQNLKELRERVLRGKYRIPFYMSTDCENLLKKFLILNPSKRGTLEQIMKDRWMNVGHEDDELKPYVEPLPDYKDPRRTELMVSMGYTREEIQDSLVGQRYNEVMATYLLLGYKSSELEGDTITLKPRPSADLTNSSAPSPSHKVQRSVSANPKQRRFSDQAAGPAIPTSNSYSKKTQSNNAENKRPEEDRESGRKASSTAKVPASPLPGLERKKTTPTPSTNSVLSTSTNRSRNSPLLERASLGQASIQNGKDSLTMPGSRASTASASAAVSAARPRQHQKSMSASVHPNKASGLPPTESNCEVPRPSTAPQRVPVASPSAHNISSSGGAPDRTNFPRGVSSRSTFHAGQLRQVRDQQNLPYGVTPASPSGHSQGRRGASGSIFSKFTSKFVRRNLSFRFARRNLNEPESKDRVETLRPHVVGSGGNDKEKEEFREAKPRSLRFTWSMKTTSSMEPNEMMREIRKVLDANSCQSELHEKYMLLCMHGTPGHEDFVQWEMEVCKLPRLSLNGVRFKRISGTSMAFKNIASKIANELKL
Sequence of Testis-specific serine/threonine-protein kinase 1 (Homo sapiens) (Q9BXA7 whole entry): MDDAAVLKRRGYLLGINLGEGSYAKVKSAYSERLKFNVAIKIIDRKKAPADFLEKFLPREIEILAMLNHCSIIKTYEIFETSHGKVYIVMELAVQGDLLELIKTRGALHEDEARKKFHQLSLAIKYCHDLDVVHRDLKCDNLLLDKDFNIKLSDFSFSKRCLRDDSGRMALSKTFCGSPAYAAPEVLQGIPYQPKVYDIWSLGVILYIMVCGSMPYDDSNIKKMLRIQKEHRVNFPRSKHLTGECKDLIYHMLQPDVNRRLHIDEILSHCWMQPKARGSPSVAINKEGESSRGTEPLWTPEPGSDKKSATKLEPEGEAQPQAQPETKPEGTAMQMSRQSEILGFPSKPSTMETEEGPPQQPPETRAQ
Sequence of Tyrosine-protein kinase JAK2 (Homo sapiens) (O60674 whole entry): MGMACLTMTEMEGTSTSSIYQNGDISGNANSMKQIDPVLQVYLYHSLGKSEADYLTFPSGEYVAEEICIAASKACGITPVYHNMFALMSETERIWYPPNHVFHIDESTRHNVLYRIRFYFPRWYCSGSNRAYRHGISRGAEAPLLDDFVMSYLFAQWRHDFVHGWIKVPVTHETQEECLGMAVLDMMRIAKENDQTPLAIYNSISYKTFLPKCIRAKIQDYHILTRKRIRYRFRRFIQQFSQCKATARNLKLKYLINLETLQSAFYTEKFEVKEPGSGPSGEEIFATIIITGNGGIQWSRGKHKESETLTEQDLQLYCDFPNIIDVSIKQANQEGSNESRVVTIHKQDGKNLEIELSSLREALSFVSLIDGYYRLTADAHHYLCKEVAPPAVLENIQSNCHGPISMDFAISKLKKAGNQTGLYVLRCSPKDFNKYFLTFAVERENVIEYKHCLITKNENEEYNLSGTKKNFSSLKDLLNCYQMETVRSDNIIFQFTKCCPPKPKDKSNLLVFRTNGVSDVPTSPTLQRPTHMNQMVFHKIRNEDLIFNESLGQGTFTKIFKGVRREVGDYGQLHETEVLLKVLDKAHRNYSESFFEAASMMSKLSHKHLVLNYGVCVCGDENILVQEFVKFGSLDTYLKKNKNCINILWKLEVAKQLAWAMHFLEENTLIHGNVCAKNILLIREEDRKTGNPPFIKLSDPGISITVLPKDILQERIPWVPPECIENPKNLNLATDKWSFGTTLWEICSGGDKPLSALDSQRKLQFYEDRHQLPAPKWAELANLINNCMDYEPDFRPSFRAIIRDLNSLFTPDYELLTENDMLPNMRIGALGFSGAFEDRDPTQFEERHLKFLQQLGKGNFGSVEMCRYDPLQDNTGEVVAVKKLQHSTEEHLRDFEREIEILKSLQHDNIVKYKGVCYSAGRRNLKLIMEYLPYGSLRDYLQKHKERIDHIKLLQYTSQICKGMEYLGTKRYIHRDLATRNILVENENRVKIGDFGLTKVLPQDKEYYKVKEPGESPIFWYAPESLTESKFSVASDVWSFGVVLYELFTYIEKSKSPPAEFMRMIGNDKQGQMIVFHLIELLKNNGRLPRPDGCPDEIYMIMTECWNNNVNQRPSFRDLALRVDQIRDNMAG
Sequence of MAP/microtubule affinity-regulating kinase 3 (P27448 whole entry): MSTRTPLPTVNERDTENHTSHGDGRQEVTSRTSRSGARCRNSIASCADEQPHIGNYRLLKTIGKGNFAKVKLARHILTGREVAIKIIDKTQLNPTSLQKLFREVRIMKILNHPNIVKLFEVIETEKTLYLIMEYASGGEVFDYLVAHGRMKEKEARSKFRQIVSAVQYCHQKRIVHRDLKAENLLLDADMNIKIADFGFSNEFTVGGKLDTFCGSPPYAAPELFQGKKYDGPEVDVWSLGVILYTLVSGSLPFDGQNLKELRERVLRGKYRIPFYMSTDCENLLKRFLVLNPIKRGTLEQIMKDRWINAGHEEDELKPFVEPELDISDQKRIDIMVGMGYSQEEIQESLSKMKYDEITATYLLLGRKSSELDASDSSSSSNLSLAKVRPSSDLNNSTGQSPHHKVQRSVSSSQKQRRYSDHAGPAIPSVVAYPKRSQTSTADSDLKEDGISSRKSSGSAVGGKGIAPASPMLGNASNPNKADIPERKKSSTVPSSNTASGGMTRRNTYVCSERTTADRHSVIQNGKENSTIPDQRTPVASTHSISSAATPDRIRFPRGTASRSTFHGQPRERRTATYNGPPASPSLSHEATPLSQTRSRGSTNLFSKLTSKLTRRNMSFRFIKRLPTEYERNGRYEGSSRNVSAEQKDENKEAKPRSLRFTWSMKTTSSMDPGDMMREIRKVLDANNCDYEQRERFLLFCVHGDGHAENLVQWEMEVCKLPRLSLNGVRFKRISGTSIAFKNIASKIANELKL

Activity [3]: 37% | Activity [4]: 93% | Tmax [5]: 30 min | Cmax [6]: 44.7 µM | Activity [7]: 37% | inhibition [8]: 88% | AUC(0-inf) [9]: 262 µM·h | Activity [10]: 102% | Activity [12]: 92% | IC50 [13]: 1.37 µM | Activity [17]: 30% | IC50 [18]: 3.47 µM | Tmax [19]: 4.98 min | Activity [20]: 82% | Activity [21]: 62% | Cmax [22]: 4 µM | Activity [23]: 21% | IC50 [24]: 0.698 µM | half-life [25]: 187 min | Activity [26]: 43% | Activity [27]: 53% | inhibition [28]: 81% | Activity [29]: 24%
Structure (SMILES): N#Cc1cnc(Nc2cc(NC[C@H]3CNCCO3)c(C(F)(F)F)cn2)cn1 [SRA-737]
Activity (Mus musculus [1]): Active | Activity [2]: Toxic | Activity (Mus musculus [11]): Active | Activity [14]: Non-Toxic | Activity [15]: Non-Toxic | Activity [16]: Toxic | Activity (HT-29): Active
